CHO parental Ca: counter-screen for OX1R antagonists: effect in parental CHO cells | parental CHO-K1, ATP-induced calcium, Fluo-8 fluorescence | inhibition, % at 5.6 µM | actives 0.63% (n = 330,000) | AID 463079;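 active means inhibition above that plate's mean sample inhibition plus 3 SD, cut at about 26% in these data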;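 further: 0% = ATP-challenged DMSO wells and 100% = DMSO wells without ATP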
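Assay system: parental CHO cells; Read-out basis: percent inhibition of ATP-evoked calcium rise, normalized to controls; Benchmarks: ATP and no-ATP DMSO wells; Compound dosing: single nominal dose of 5.6 µM per compound; Signal: Fluo-8 calcium dye fluorescence; Also added: ATP as calcium-mobilizing challenge; Repeats: singlicate.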
OX1R antag-1: antagonists of human orexin 1 receptor; inhibition, % at 5 µM; actives 0.43% (n = 330,000); AID 434989; CHO/OX1R cells, Fluo-8 calcium fluorescence, orexin A;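 active means inhibition above its plate's threshold, mean inhibition of all tested compounds on the plate plus 3 SD, cut at about 37% in these data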;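 further: 0% = orexin A challenge wells and 100% = SB-334867-A antagonist wells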
GalR3 antagonist: antagonists of human GalR3; O60755; HEK293 GalR3-CNG cAMP membrane potential fluorescence; galR3 body fused to GalR1 C-terminus; inhibition, % at 3 µM; actives 0.44% (n = 360,000);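 active means inhibition above the screen-wide average plus 3 SD, cut at about 13% in these data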;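 further: forskolin and galanin both at EC90 stimulate the cells; cAMP rise reported by CNG channel membrane potential dye signal; 0% = forskolin plus galanin with DMSO and 100% = forskolin alone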
Target sequence (O60755 1-299 limits assumed): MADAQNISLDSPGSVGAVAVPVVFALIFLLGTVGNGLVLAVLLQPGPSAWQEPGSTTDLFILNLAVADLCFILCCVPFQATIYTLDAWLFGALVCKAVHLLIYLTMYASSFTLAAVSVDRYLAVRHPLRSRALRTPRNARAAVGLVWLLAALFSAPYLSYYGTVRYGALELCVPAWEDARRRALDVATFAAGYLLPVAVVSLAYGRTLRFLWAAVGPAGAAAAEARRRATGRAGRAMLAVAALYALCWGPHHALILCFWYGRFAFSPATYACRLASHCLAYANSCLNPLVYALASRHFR
GPR7 antagonist: human neuropeptides B/W receptor 1 antagonism. P48145. GPR7-expressing cells, fluorescence antagonist assay. inhibition, % at 4.4 µM. actives 1.1% (n = 290,000). AID 1861; in the data active means inhibition above about 16%, passing the limit was not always enough;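 further: cells stimulated with the agonist NPW; 0% = agonist with vehicle and 100% = vehicle without agonist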
Target sequence (P48145 whole entry, looked up): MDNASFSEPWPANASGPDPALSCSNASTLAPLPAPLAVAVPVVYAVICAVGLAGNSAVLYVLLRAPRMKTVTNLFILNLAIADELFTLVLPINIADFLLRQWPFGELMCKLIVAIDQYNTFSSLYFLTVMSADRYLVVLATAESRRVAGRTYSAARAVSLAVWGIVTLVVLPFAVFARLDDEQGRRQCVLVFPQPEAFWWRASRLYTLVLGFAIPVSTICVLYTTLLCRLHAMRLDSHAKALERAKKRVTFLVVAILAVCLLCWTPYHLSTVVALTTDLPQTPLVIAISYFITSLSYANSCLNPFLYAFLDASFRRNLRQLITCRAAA
OX1R antag-2: antagonists of human orexin 1 receptor (OX1R); actives 1.8% (n = 330,000); inhibition, % at 6.6 µM; O43613; OX1R-expressing cells, FRET antagonist read-out; in the data active means inhibition mostly above about 38%, no sharp cut-off; inactive means mostly below about 40%;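 further: 0% = agonist challenge alone and 100% = reference antagonist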
Starred values were filed as active, the others as inactive. In the library only some 3.1% were active in any assay of this set; here they are far more common.

Screening COc1cccc(OCCn2cc(/C=N/NC(=O)c3ccncc3)c3ccccc32)c1 returned CHO parental Ca -3.7, OX1R antag-1 -0.1, GalR3 antagonist -0.6, GPR7 antagonist 13.5 and OX1R antag-2 13.5.
Cc1ccc(SCC(=O)N2CCN(S(=O)(=O)c3cccs3)CC2)cc1 was read as CHO parental Ca -22.5, OX1R antag-1 -26.8, GalR3 antagonist -3.5 and OX1R antag-2 8.9.
Screening COc1ccc(N(C)C(=O)CCS(=O)(=O)c2cccc3nonc23)c(OC)c1 returned CHO parental Ca 0.9, OX1R antag-1 -20.2, GalR3 antagonist -4.8, GPR7 antagonist 4.4 and OX1R antag-2 60.9*.
`CC(C)CC(NC(=O)c1ccc(Cl)cc1)C(=O)OCC(=O)c1ccc2c(c1)NC(=O)CO2` (stereo not given) gave CHO parental Ca 63.0*, OX1R antag-1 64.7*, GalR3 antagonist -6.7, GPR7 antagonist -4.2 and OX1R antag-2 42.0.
`Cc1nn(-c2ccccc2)c2sc(C(=O)NNC(=O)COc3ccccc3)cc12` gave CHO parental Ca -6.1, OX1R antag-1 -9.2, GalR3 antagonist 0.3, GPR7 antagonist -2.5 and OX1R antag-2 48.6*.
`Cc1cccc(NC(=O)C2C3C=CC4(O3)C2C(=O)N(CCCN2CCCC2)C4C(=O)NC2CCCC(C)C2C)c1` (stereo not given) gave CHO parental Ca -20.3, OX1R antag-1 -32.8, GalR3 antagonist -4.6, GPR7 antagonist 0.9 and OX1R antag-2 9.8.
O=C(CCC(=O)c1ccc(Br)cc1)Nc1cccc(C(F)(F)F)c1 was read as CHO parental Ca -9.0, OX1R antag-1 -22.5, GalR3 antagonist -4.3, GPR7 antagonist -0.6 and OX1R antag-2 14.4.
CC(C)(C)c1ccc(-c2cc(C(=O)NNC(=O)Nc3ccccc3)c3ccccc3n2)cc1 was read as CHO parental Ca -17.7, OX1R antag-1 -32.7, GalR3 antagonist -4.9, GPR7 antagonist -19.8 and OX1R antag-2 32.2.
For O=C(NCCc1ccccc1)C1CCCN(S(=O)(=O)c2cccc3nsnc23)C1 (stereo not given) the results were CHO parental Ca -30.3, OX1R antag-1 -25.1, GalR3 antagonist 2.5, GPR7 antagonist -17.5 and OX1R antag-2 36.2.
Screening C=CCOC(=O)N1CCC2CC1c1cc(-c3cccc(C)c3)ccc12 (stereo not given) returned GalR3 antagonist -3.6.
CCn1c(SCC(=O)Nc2nc(C)c(C)s2)nc2cccnc21 was read as CHO parental Ca -23.3, OX1R antag-1 3.0, GalR3 antagonist 0.2, GPR7 antagonist -15.8 and OX1R antag-2 74.6*.
CCN1CCN(C(=O)c2ccc3c(c2)S(=O)(=O)c2ccccc2C3=O)CC1 was read as CHO parental Ca -15.2, OX1R antag-1 -0.1, GalR3 antagonist -3.2, GPR7 antagonist -11.8 and OX1R antag-2 60.2*.
Screening CN(C=O)c1ccc(CSc2ccccc2)cc1 returned GalR3 antagonist 1.1.
Screening COc1ccc(NS(=O)(=O)c2ccc(Cl)c(C(=O)O)c2)cc1S(=O)(=O)N1CCCCC1 returned CHO parental Ca 42.8*, OX1R antag-1 1.4, GalR3 antagonist 3.0, GPR7 antagonist -7.3 and OX1R antag-2 12.0.
O=C(CN1C(=O)NC2(CCCCCCC2)C1=O)NC(=O)NCc1ccco1 was read as CHO parental Ca -14.7, OX1R antag-1 -1.1, GalR3 antagonist -2.5, GPR7 antagonist -0.4 and OX1R antag-2 11.4.
`Cc1cc(F)ccc1S(=O)(=O)N1CCC2(CC1)OCCN2S(=O)(=O)c1cccs1` gave CHO parental Ca 1.7, OX1R antag-1 -15.3, GalR3 antagonist 2.6 and OX1R antag-2 21.0.
For CCO[C@@H]1OC(C(=O)Nc2ccccc2)=C[C@H](c2csc3ccccc23)[C@H]1CCCO the results were CHO parental Ca 0.7, OX1R antag-1 -19.9, GalR3 antagonist -6.7, GPR7 antagonist 23.4 and OX1R antag-2 17.7.
For COc1ccc(NC(=O)CSc2nc(N)c(NC(=O)c3ccccc3F)c(=O)[nH]2)cc1 the results were CHO parental Ca -0.5, OX1R antag-1 2.2, GalR3 antagonist -0.6, GPR7 antagonist -10.1 and OX1R antag-2 4.5.
`O=C(Nc1cccc([N+](=O)[O-])c1)c1ccncc1` gave CHO parental Ca -7.0, OX1R antag-1 -0.5, GalR3 antagonist -3.4, GPR7 antagonist -10.6 and OX1R antag-2 65.5*.
For CCN(CC)c1ccc(/C=C(\C#N)C(=O)c2ccc(Br)cc2)cc1 the results were CHO parental Ca 54.4*, OX1R antag-1 78.2*, GalR3 antagonist -5.5, GPR7 antagonist 8.8 and OX1R antag-2 12.9.
COC(=O)C1=C(C)N(Cc2cccc(C(F)(F)F)c2)C(=NCc2ccc(OC)cc2)NC1c1cccc(F)c1 (stereo not given) was read as GalR3 antagonist -6.3.
For Cc1cc(=O)[nH]c(SCC(=O)Nc2ccc(N3CCCCC3)cc2)n1 the results were CHO parental Ca 43.1*, OX1R antag-1 37.0, GalR3 antagonist -5.5 and OX1R antag-2 9.5.
For COC(=O)c1ccccc1-c1ccc(/C=N/NC(=O)c2cc3ccccc3o2)o1 the results were CHO parental Ca -15.2, OX1R antag-1 -21.8, GalR3 antagonist -11.8, GPR7 antagonist 0.8 and OX1R antag-2 36.5.
For Cc1nc(SCc2nc3ccc([N+](=O)[O-])cc3[nH]2)c2oc3ccccc3c2n1 the results were CHO parental Ca -26.5, OX1R antag-1 -17.5, GalR3 antagonist -2.8 and OX1R antag-2 15.8.
For O=c1oc2ccccc2c(O)c1/C=C1\C=Nc2ccccc21 the results were CHO parental Ca 7.6, OX1R antag-1 -19.0, GalR3 antagonist -2.2, GPR7 antagonist -8.1 and OX1R antag-2 73.5*.
`Cc1cc(/C=C2\C(=N)N3N=C(c4ccco4)SC3=NC2=O)c(C)n1Cc1ccccc1` gave CHO parental Ca 41.3*, OX1R antag-1 103.8*, GalR3 antagonist -6.5, GPR7 antagonist 1.7 and OX1R antag-2 9.7.
Screening CC1(C)N([O-])C(c2cccs2)=C[N+]1=O returned CHO parental Ca 28.9*, OX1R antag-1 -5.4, GalR3 antagonist 1.2, GPR7 antagonist 0.0 and OX1R antag-2 6.7.
Screening Cc1ccc(S(=O)(=O)N2CCC(C(=O)OCCOc3ccccc3)CC2)cc1C returned CHO parental Ca -5.4, OX1R antag-1 -18.5, GalR3 antagonist -3.6 and OX1R antag-2 14.8.
Screening CCCCn1nnc(NC(=O)c2ccc([N+](=O)[O-])cc2Cl)n1 returned CHO parental Ca -2.9, OX1R antag-1 -15.0, GalR3 antagonist -5.3, GPR7 antagonist -1.0 and OX1R antag-2 64.2*.
For CCOc1ccc2ccccc2c1C(=O)N1CCN(c2ccccc2)CC1 the results were CHO parental Ca -16.5, OX1R antag-1 -38.0, GalR3 antagonist -11.3, GPR7 antagonist 19.8* and OX1R antag-2 21.1.
`Cc1ccccc1C(=O)N1CCC(C(=O)OCc2ccccn2)CC1` gave CHO parental Ca -13.7, OX1R antag-1 -30.6, GalR3 antagonist 5.7 and OX1R antag-2 13.9.
`Cc1c(C(=O)OCC(=O)Nc2cccc(S(N)(=O)=O)c2)oc2c1ccc1ccccc12` gave CHO parental Ca 1.7, OX1R antag-1 27.0, GalR3 antagonist -6.2, GPR7 antagonist 0.1 and OX1R antag-2 48.3*.

Compound activity as filed in PubChem BioAssay.
